This is a sample that favours compounds with a hit; in the whole collection about 1.3% have one here.
PfGluPho inh: PfG6PD (Plasmodium falciparum) enzyme inhibition; PfGluPho enzyme, NADPH resazurin-diaphorase fluorescence; inhibition, % at 20 µM; hit rate 0.78% among 350,000; AID 504690;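 active means inhibition reaching at least a set limit at 20 µM in the primary screen, cut at about 59% in these data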;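 further: 0% = DMSO wells with substrate and 100% = DMSO wells lacking glucose-6-phosphate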
Diaphorase inh: inhibits diaphorase or chemically oxidizes, flagging diaphorase assay artifacts | inhibition, % at 20 µM | hit rate 0.69% among 190,000 | diaphorase resazurin-to-resorufin fluorescence, NADH, 16 min; bacterial (C. kluyveri) enzyme, not human;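 active means primary screen inhibition at 20 µM above a set limit, cut at about 50% in these data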;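 further: plate controls were DMSO with full reaction for no effect and wells lacking NADH for full effect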
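material = Clostridium kluyveri diaphorase enzyme | amount = 0.14 U/mL diaphorase, enzyme working solution | schedule = incubation 16 min, room temperature | detection = fluorescence of resorufin formed from resazurin, Ex 544/Em 590 nm | benchmarks = positive control minus NADH, DMSO neutral control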
Diaph act CS: counter-screen for diaphorase-based assays: diaphorase activators and chemical reducers; Diaphorase/resazurin coupled assay, resorufin fluorescence, 16 min; hits give high values; 1 = vehicle wells, 0 = NADH-free wells; activation factor at 20 µM; hit rate 0.005% among 190,000;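 active means diaphorase activity raised at least twofold by the compound at 20 µM; inactive means activation factor below 2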
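Material: Purified diaphorase enzyme from Clostridium kluyveri | Buffer or medium: 50 mM HEPES pH 7.4 with 4.542 mM MgCl2, 0.005% Tween 20 | Times: 16 min enzyme reaction, ambient temperature | Signal: Red resorufin fluorescence at 544/590 nm excitation/emission | Measure: Increased resorufin signal from activators or reducing compounds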
HKDC1 inh: inhibitors of human hexokinase HKDC1; recombinant HKDC1, G6PDH/diaphorase resazurin coupled fluorescence; inhibition, % at 20 µM; hit rate 0.16% among 340,000;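 active means inhibition above about 35% when tested at 20 µM, limit read from the data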;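 further: plate controls were DMSO wells with enzyme for no effect and DMSO wells lacking enzyme for full effect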
Target sequence (Q2TB90 whole entry, looked up): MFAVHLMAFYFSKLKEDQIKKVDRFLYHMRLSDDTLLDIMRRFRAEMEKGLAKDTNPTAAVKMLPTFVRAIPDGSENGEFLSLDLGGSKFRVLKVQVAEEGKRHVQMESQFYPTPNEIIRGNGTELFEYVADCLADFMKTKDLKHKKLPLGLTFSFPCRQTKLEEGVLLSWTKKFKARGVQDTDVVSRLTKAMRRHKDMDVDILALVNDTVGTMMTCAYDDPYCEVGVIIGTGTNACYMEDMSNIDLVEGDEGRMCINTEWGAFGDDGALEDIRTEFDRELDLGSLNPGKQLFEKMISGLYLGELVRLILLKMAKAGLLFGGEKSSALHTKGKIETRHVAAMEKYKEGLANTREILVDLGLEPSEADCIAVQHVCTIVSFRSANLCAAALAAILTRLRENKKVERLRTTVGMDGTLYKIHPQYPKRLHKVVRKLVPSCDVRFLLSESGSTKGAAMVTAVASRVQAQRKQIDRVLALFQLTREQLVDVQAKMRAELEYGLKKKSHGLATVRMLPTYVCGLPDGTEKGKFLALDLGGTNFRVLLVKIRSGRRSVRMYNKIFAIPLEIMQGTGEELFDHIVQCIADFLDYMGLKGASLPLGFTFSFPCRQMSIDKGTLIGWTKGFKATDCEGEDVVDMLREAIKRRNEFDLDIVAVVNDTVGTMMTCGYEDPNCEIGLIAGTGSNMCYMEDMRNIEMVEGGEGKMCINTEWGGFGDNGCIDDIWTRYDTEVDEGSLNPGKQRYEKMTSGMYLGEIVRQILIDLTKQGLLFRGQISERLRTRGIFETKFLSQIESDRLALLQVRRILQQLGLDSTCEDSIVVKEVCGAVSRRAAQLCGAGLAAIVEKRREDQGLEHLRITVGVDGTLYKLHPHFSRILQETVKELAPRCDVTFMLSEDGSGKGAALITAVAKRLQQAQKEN
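Assay system: recombinant HKDC1 hexokinase; detection: coupled resazurin fluorescence, excitation 525 nm, emission 613 nm; benchmarks: DMSO-plus-enzyme-mix negative control, buffer-substituted positive control; compound dosing: single 20 µM dose; schedule: 90 min at room temperature in dark; also added: glucose plus 1 mM ATP as hexokinase substrates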
G6PDH CS: L. mesenteroides G6PDH inhibition counter-screen; Purified L. mesenteroides G6PDH, diaphorase/resazurin coupled fluorescence, 45 min; inhibition, % at 5 µM; AID 1020; hit rate 0.12% among 200,000; in the data active means inhibition above about 50%
* hit, by the source's call; x = no result shown.

SMILES	PfGluPho inh	Diaphorase inh	Diaph act CS	HKDC1 inh	G6PDH CS
CC(=O)c1ccc(NC(=O)c2ccc3nc(-c4ccco4)c(-c4ccco4)nc3c2)cc1	78*	55*	0.5	41*	22
CCCn1c(N)c(C(=S)NC(=O)C2CC2)c(=O)n(C)c1=O	7	52*	0.5	-6	-10
CCN(CC(=O)Nc1c(F)cccc1F)C(=O)CSC(=S)N1CCCC1	10	x	x	0	x
C[C@@H]1CN([C@@H](C)CO)C(=O)c2cc(Br)cnc2O[C@H]1CN(C)C(=O)Cc1cccnc1	-10	x	x	x	x
CCCCCCCCCCCCCCCCn1cc[n+](C)c1	3	-225	3.2*	3	1
COCCN(C(=O)COC(=O)CCc1c[nH]c2ccccc12)c1c(N)n(Cc2ccccc2)c(=O)[nH]c1=O	-2	x	x	-4	x
COc1ccc(CCNC(=O)c2c(C)nn(-c3ccccc3)c2Cl)cc1OC	-7	x	x	-6	x
COc1ccc(/C=N/n2c(-c3cccs3)n[nH]c2=S)cc1	12	64*	0.4	4	0
CC1(C)CC2(C)CC(=O)C1C(C(=O)O)C2C(=O)O (stereo not drawn)	4	x	x	x	x
CCN(CC)S(=O)(=O)c1cccc(-c2n[nH]c(=S)n2/N=C/c2ccc(Br)cc2)c1	-1	9	0.9	-2	-5
CC[n+]1c(/C=C/N(C)c2ccccc2)n(-c2ccccc2)c2ccc(-c3nc4ccccc4s3)cc21	75*	x	x	22	x
COC(=O)C[C@H]1C[C@H]2c3cc(NC(=O)NC4CCCC4)ccc3O[C@H]2[C@@H](CO)O1	12	x	x	x	x
CC1CCCN(S(=O)(=O)c2cccc(C(=O)NCCCN3CCCC3=O)c2)C1 (stereo not drawn)	-17	x	x	x	x
CCOc1cc(/C=N/NC(=O)c2ccc(-c3csc(Nc4ccc(C)cc4)n3)cc2)ccc1OCC(=O)O	2	32	0.7	6	-4
CCN1C=C(C(=O)c2ccccc2)C(=O)CC1	-6	x	x	-2	x
O=C(N/N=C/c1ccc(-c2ccccc2[N+](=O)[O-])o1)c1cccnc1	29	59*	0.4	13	-25
O=C1S/C(=C\c2ccc(N3CCOCC3)o2)C(=O)N1Cc1ccc(F)cc1	60*	26	0.7	15	18
Cc1[nH]c(=S)c(C#N)c(C)c1Cc1ccccc1	51	x	x	5	x
O=C(CN1C(=O)NC2(CCCC2)C1=O)Nc1nc(-c2ccccc2)cs1	-4	x	x	-2	x
C=CCc1cccc2cc(C(=O)Nc3ccc(S(=O)(=O)Nc4nnc(CC)s4)cc3)c(=O)oc12	-16	52*	0.5	11	-22
O=C(c1ccc(Cl)c([N+](=O)[O-])c1)N1CCN(Cc2ccc3c(c2)OCO3)CC1	6	-7	1.1	-10	5
Cc1ccc(S(=O)(=O)N2[C@H](c3cccc(Cl)c3)CC(=O)[C@@H]3CN(S(=O)(=O)c4ccccc4C)[C@H](c4ccc(Cl)cc4)C[C@@H]32)cc1	3	x	x	x	x
COc1cc([N+](=O)[O-])cc(/C=N/NC(=O)CC#N)c1O	x	51*	0.5	x	21
COc1ccc(-c2n(Cc3ccccc3)c3ccccc3[n+]2Cc2ccccc2)cc1	3	-35	1.4	-11	13
Cc1cc(-c2n[nH]c(=S)n2/N=C/c2cccc(O)c2)n[nH]1	20	x	x	-4	x
SMILES	PfGluPho inh	Diaphorase inh	Diaph act CS	HKDC1 inh	G6PDH CS
COc1ccc(C(=O)N/N=C/c2cc3ccccc3[nH]c2=S)cc1	37	55*	0.5	1	2
O=C(C1CCCO1)N1CCN(Cc2c(O)ccc3ccccc23)CC1 (stereo not drawn)	15	56*	0.4	15	22
O=C(CCNC(=O)N1CC(=O)Nc2ccccc21)NCc1ccc(Cl)cc1	-5	x	x	x	x
COc1ccc(N=C2S/C(=C\c3ccc(OC(C)C(=O)O)c(OC)c3)C(=O)N2CCc2c[nH]c3ccccc23)cc1 (stereo not drawn)	-11	58*	0.4	-4	8
Cc1cc(O)ccc1Nc1nc2ccccc2nc1Nc1ccc(O)cc1C	44	59*	0.4	31	15
CCOC(=O)C1=C(C)N(C)C(=O)NC1c1c(C)nn(-c2ccc(C)cc2)c1Cl (stereo not drawn)	-12	2	1	1	4
Cc1ccc(S(=O)(=O)NNc2ccccc2)c(C)c1	83*	3	1	-12	8
c1ccc(-c2nnc3nc(N4CCCCC4)nc(N4CCCCC4)n23)cc1	8	x	x	-1	x
Cc1cc(-c2n[nH]c(=S)n2/N=C/c2cccc([N+](=O)[O-])c2)n[nH]1	15	62*	0.4	13	-2
CC(=O)n1cc([C@@H]2C=C(C(=O)Nc3ccccc3)O[C@H](OCc3ccc(CO)cc3)C2)c2ccccc21	23	51*	0.5	3	5
CC(=O)Nc1ccc(S(=O)(=O)Nc2nc3ccccc3nc2N2CCCC2)cc1	-43	50*	0.5	2	-3
COc1cc(CN2CCN(Cc3ccc(SC)cc3)CC2)cc(OC)c1O	25	40	0.6	-4	58*
C[C@@H]1O[C@@H](OC[C@H]2O[C@@H](Oc3c(-c4ccc(O)c(O)c4)oc4cc(O)cc(O)c4c3=O)[C@H](O)[C@@H](O)[C@@H]2O)[C@H](O)[C@H](O)[C@H]1O	-31	71*	0.3	0	37
S=c1[nH]nc(-c2cccnc2)n1/N=C/C=C/c1ccccc1	19	52*	0.5	-3	5
S=c1[nH]nc(-c2ccncc2)n1/N=C/C=C/c1ccco1	24	71*	0.3	-9	8
CC(=O)n1cc([C@@H]2C=C(C(=O)N3CCN(Cc4ccccc4)CC3)O[C@H](OCc3ccc(CO)cc3)C2)c2ccccc21	1	59*	0.4	0	16
Cc1ccc(C(=O)C(c2ccccc2)N2Cc3ccccc3C2=N)cc1 (stereo not drawn)	65*	9	0.9	1	7
Cc1nnc(SCc2cc(=O)[nH]c(=S)[nH]2)s1	-11	64*	0.4	-2	10
O=c1cc(-c2ccc(O)c(O)c2)oc2cc(O)c(C3OC(CO)C(O)C(O)C3O)c(O)c12 (stereo not drawn)	12	60*	0.4	0	36
CC(=O)NC(=S)c1c(N)n(Cc2ccccc2)c(=O)n(C)c1=O	x	42	0.6	x	-2
CC(NC(=O)c1ccccc1F)c1nnc(SCC(=O)Nc2nnc(C3CC3)s2)n1C (stereo not drawn)	-1	x	x	-2	x
Nc1cccc2cnccc12	29	54*	0.5	5	30
Nc1ccc(-c2nc3ccc([N+](=O)[O-])cc3[nH]2)cc1	32	7	0.9	-2	-19
COc1ccc(NC(=O)C2CCN(C(=O)Nc3ccccc3)CC2)cc1S(=O)(=O)N(C)C	0	x	x	-6	x
O=C(/C=C/c1ccc(Cl)cc1)c1ccc([N+](=O)[O-])o1	53	x	x	54*	x
CCC1=NN2C(=N)/C(=C\c3cccn3-c3cccc(Cl)c3)C(=O)N=C2S1	-9	59*	0.4	-6	0
C=CCSc1nnc(NC(=O)c2ccc(N3CCCC3=O)cc2)s1	-10	x	x	3	x
CC(=O)c1c(NCCc2ccccc2)nc(=S)n(-c2ccccc2)c1C	-22	88*	0.1	-4	2
COc1ccc(OC)c(NC(=O)c2nc3ccccc3s2)c1	-3	6	0.9	-5	0

Screening data deposited in PubChem BioAssay by Sanford-Burnham Center for Chemical Genomics.
